# ChEMBL document CHEMBL2203031, “Inhibitors of the NAD(+)-Dependent Protein Desuccinylase and Demalonylase Sirt5” (ACS Med Chem Lett, 2012)
# The source made the active and inactive calls. The calls are words filed in the database; no cut-off is given here.
# How the values were obtained:
# [1] = target: T1, NAD-dependent protein deacetylase sirtuin-2 (Homo sapiens, UniProt Q8IXJ6); test: Inhibition of recombinant SIRT2 using ZMAL substrate after 4 hrs by homogeneous fluorescence assay
# T1 sequence (Q8IXJ6 whole entry): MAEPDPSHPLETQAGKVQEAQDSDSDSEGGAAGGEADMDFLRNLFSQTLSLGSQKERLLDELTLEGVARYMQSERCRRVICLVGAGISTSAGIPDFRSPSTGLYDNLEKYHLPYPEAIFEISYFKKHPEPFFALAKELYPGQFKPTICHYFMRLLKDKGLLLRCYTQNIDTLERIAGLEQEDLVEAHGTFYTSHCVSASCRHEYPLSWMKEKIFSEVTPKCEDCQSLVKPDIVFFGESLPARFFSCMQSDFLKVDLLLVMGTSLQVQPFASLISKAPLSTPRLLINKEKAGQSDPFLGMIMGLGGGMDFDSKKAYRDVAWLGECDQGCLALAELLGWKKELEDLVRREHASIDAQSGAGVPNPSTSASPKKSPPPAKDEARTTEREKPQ
# [2] = target: NAD-dependent protein deacylase sirtuin-5, mitochondrial (Homo sapiens, UniProt Q9NXA8); test: Inhibition of SIRT5 using ZK(suc)A substrate after 1 hr by homogeneous fluorescence assay
# NAD-dependent protein deacylase sirtuin-5, mitochondrial, sequence (Q9NXA8 whole entry): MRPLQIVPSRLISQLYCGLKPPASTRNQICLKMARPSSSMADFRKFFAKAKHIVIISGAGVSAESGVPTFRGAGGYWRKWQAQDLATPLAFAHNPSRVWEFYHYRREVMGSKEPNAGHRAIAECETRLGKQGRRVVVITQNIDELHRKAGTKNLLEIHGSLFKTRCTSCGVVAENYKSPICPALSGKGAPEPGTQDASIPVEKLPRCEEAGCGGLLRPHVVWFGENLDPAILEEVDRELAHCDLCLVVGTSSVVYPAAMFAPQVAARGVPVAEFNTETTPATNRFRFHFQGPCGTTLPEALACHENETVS
# How it was run: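 Recombinant Sirt5 reacted with 200 µM succinyl-lysine AMC substrate ZK(s)A and 500 µM NAD+ in pH 8.0 Tris buffer (130 mM NaCl, 3 mM KCl, 1 mM MgCl2, 0.1% PEG8000) with DMSO <2%. Ran 1 h at 37 °C, then trypsin for 2 min at 37 °C. Conversion without inhibitor set to 4–10%. Inhibition calculated against DMSO control, at least two independent runs; IC50 from curve fit.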
# [3] = target: T2, NAD-dependent protein deacetylase sirtuin-1 (Homo sapiens, UniProt Q96EB6); test: Inhibition of recombinant SIRT1 using ZMAL substrate after 4 hrs by homogeneous fluorescence assay
# T2 sequence (Q96EB6 whole entry): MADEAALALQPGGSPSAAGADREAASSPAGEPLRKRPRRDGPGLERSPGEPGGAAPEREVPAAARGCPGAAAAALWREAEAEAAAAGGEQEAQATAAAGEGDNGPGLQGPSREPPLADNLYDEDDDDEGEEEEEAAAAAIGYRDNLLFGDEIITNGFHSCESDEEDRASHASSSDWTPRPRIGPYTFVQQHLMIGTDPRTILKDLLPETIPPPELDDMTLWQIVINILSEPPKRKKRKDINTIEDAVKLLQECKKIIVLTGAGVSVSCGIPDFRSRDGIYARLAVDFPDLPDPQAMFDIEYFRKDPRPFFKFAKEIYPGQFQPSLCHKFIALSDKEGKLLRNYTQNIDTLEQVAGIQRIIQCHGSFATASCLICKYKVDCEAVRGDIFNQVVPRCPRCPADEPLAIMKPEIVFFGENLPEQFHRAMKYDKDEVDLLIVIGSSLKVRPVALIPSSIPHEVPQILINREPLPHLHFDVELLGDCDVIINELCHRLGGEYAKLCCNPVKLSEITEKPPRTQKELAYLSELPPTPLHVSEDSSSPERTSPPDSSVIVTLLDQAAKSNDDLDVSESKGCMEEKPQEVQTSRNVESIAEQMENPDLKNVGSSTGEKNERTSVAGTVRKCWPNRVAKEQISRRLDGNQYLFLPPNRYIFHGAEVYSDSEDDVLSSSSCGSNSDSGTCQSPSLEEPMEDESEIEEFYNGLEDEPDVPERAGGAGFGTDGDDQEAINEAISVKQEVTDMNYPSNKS
# [4] = target: T3, NAD-dependent protein deacetylase sirtuin-3, mitochondrial (Homo sapiens) (UniProt Q9NTG7); test: Inhibition of recombinant SIRT3 using ZMAL substrate at 50 uM after 4 hrs by homogeneous fluorescence assay
# T3 sequence (whole entry): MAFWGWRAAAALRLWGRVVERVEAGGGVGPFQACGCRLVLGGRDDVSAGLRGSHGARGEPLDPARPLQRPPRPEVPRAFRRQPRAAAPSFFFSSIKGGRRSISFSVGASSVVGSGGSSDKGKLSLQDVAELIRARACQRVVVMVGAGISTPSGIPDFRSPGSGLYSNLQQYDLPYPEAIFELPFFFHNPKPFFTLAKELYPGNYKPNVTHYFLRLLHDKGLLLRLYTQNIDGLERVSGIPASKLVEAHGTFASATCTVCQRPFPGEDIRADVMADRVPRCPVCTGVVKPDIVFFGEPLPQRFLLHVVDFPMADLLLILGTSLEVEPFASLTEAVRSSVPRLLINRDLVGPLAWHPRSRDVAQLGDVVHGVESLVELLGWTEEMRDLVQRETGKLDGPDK
# How it was run: (§1)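 Recombinant Sirt1, Sirt2 or Sirt3 incubated with 10.5 µM ZMAL and 500 µM NAD+ in pH 8.0 Tris buffer (137 mM NaCl, 2.7 mM KCl, 1 mM MgCl2) containing 5% DMSO. Ran 4 h at 37 °C, then trypsin developer with 8 mM nicotinamide for 20 min at 37 °C. Fluorescence at Ex 390/Em 460 nm. Conversion without inhibitor held at 10–30%. Inhibition calculated versus DMSO control, at least three independent runs; IC50 by curve fitting.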
# [5] = target: T4, NAD-dependent protein deacetylase sirtuin-3, mitochondrial (Homo sapiens, UniProt Q9NTG7); test: Inhibition of recombinant SIRT3 using ZMAL substrate after 4 hrs by homogeneous fluorescence assay
# T4 sequence (Q9NTG7 whole entry): T3 sequence (whole entry)
# [6] = target: T5, NAD-dependent protein deacetylase sirtuin-2 (Homo sapiens) (UniProt Q8IXJ6); test: Inhibition of recombinant SIRT2 using ZMAL substrate at 50 uM after 4 hrs by homogeneous fluorescence assay; how it was run: as §1
# T5 sequence (whole entry): T1 sequence (Q8IXJ6 whole entry)
SMILES,IC50 [1],IC50 ([2]; read-out: IC50),IC50 ([3]; read-out: IC50),inhibition [4],also measured
C=CCN1C(=O)/C(=C/c2ccc(-c3cccc(Cl)c3Cl)o2)C(=O)NC1=S,9.7 µM,2.3 µM,5.3 µM,41%,–
O=C1CC(c2ccccc2)c2c(ccc3cc(Br)ccc23)O1 (stereo not given),1 µM,–,–,–,IC50 [2]: Not Active; IC50 [5]: Not Active; IC50 [3]: Not Active
O=C1NC(=S)NC(=O)C1=Cc1ccc(-c2cccc(Cl)c2Cl)o1,10.4 µM,3.6 µM,3.4 µM,30%,–
C=CCN1C(=O)/C(=C/c2ccc(OCc3ccccc3)cc2)C(=O)NC1=S,–,67.3 µM,36.8 µM,13%,inhibition [6]: inactive
COc1ccc2c(C=C3C(=O)NC(=S)NC3=O)cccc2c1,11.7 µM,22.4 µM,6 µM,–,–
O=C1NC(=S)NC(=O)C1=Cc1ccc(-c2ccccc2)cc1,–,30 µM,50.5 µM,–,IC50 ([5]; read-out: IC50): 40.3 µM
CC(C)c1ccc(C=C2C(=O)NC(=S)NC2=O)cc1,14.7 µM,39.4 µM,12.4 µM,13%,–
CS(=O)(=O)O.Cn1cc(C2=C(c3cn(CCCSC(=N)N)c4ccccc34)C(=O)NC2=O)c2ccccc21,–,–,–,–,IC50 [2]: Not Active
CN1C(=O)/C(=C/c2c[nH]c3ccccc23)C(=O)NC1=S,–,27 µM,42.4 µM,17%,inhibition [6]: 20%
CN1C(=O)/C(=C/c2ccc(OCc3ccccc3)cc2)C(=O)NC1=S,10 µM,17.8 µM,56.5 µM,22%,–
CCN1C(=O)/C(=C/c2ccc(OCc3ccccc3)cc2)C(=O)NC1=S,14.4 µM,12.9 µM,53.2 µM,25%,–
Cc1ccc(C(=O)Nc2ccc(S(=O)(=O)O)c3cc(S(=O)(=O)O)cc(S(=O)(=O)O)c23)cc1NC(=O)c1cccc(NC(=O)Nc2cccc(C(=O)Nc3cc(C(=O)Nc4ccc(S(=O)(=O)O)c5cc(S(=O)(=O)O)cc(S(=O)(=O)O)c45)ccc3C)c2)c1 [SURAMIN],1.1 µM,–,–,–,IC50 [5]: Not Active
COc1cc(C=C2C(=O)NC(=S)NC2=O)ccc1OCc1ccccc1Cl,7.5 µM,12.4 µM,6.7 µM,–,–
O=C1NC(=S)NC(=O)C1=Cc1c[nH]c2ccccc12,20.3 µM,46.5 µM,5.9 µM,14%,–
CC(NC(=O)c1ccccc1/N=C/c1c(O)ccc2ccccc12)c1ccccc1 (stereo not given) [SIRTINOL],–,48.9 µM,–,24%,–
O=C1NC(=S)NC(=O)C1=Cc1ccc(OCc2ccccc2)cc1,9.8 µM,12.6 µM,10.5 µM,–,–
O=C1NC(=S)NC(=O)C1=Cc1cn(Cc2ccccc2)c2ccccc12,–,16.6 µM,28.4 µM,–,inhibition [6]: 20%
CCN1C(=O)/C(=C/c2c[nH]c3ccccc23)C(=O)NC1=S,–,55.9 µM,89.3 µM,inactive,inhibition [6]: 10%
O=C1NC(=S)NC(=O)C1=Cc1ccc(OCc2ccc(Br)cc2)cc1,3.4 µM,6.2 µM,9.9 µM,–,–
O=c1[nH]c(=S)[nH]c(-c2ccccc2)c1Cc1c(O)ccc2ccccc12 [CAMBINOL],–,42.5 µM,–,–,–
NC(=O)C1CCCc2c1[nH]c1ccc(Cl)cc21 (stereo not given),–,–,–,–,IC50 [2]: Not Active
